# Assays:
# Candida albicans [1] = assay: Reduction in APE2 gene expression in compound pre-treated Candida albicans SC5314 grown on human Caco2 cells monolayer at 16 ug/ml pre-treated for 2 hrs measured after 18 hrs by RT-PCR method; type: functional, Caco-2
# Procedure, shortened: (§1)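 Caco-2 was seeded at 1.2×10^5 cells/ml in EMEM (10% FCS, 1 mM pyruvate, no antibiotics) for 18 h at 37°C, 5% CO2. Yeast (10^4 cfu/ml) was pre-incubated 2 h in RPMI with 16 µg/ml sulfone, washed, resuspended in RPMI and inoculated onto the monolayer at 37°C. APE2 mRNA was measured by SYBR qPCR against ACT1 (2^-ΔΔCt, 90028 calibrator), in triplicate.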
# Candida albicans [2] = assay: Reduction in APE2 gene expression in compound pre-treated Candida albicans 90028 grown on human Caco2 cells monolayer at 16 ug/ml pre-treated for 2 hrs measured after 6 hrs by RT-PCR method; type: functional, Caco-2
# Procedure, shortened: (§2)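 Blastoconidia are pre-incubated 2 h with 16 µg/ml sulfone in RPMI. They are then washed, resuspended in RPMI and placed on Caco-2 monolayers at 37°C, with RNA taken at 6 or 18 h. Real-time RT-PCR uses SYBR Green with 250 nM primers and 60 ng cDNA: 95°C 15 min, then 45 cycles of 94°C 15 s and 60°C 1 min, plus a melt curve. APE2 is normalized to ACT1 by 2^-ΔΔCt with 90028 as calibrator; three experiments.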
# Candida albicans [3] = assay: Reduction in APE2 gene expression in compound pre-treated Candida albicans CAI4 expressing delta-cph1 gene grown on human Caco2 cells monolayer at 16 ug/ml pre-treated for 2 hrs measured after 18 hrs by RT-PCR method; type: functional, Caco-2; procedure, shortened: as §2
# Candida albicans [4] = assay: Reduction in APE2 gene expression in compound pre-treated Candida albicans CAI4 expressing delta-cph1 (CPH1) gene grown on human Caco2 cells monolayer at 16 ug/ml pre-treated for 2 hrs measured after 6 hrs by RT-PCR method; type: functional, Caco-2; procedure, shortened: as §2
# Candida albicans [5] = assay: Reduction in APE2 gene expression in compound pre-treated Candida albicans CAI4 expressing delta-cph1 (CPH1) gene grown on human Caco2 cells monolayer at 16 ug/ml pre-treated for 2 hrs measured after 18 hrs by RT-PCR method; type: functional, Caco-2; procedure, shortened: as §2
# Candida albicans [6] = assay: Reduction in APE2 gene expression in compound pre-treated Candida albicans CAI4 expressing delta-efg1 gene grown on human Caco2 cells monolayer at 16 ug/ml pre-treated for 2 hrs measured after 6 hrs by RT-PCR method; type: functional, Caco-2; procedure, shortened: as §1
# Candida albicans [7] = assay: Reduction in APE2 gene expression in compound pre-treated Candida albicans CAI4 expressing delta-efg1 gene grown on human Caco2 cells monolayer at 16 ug/ml pre-treated for 2 hrs measured after 18 hrs by RT-PCR method; type: functional, Caco-2; procedure, shortened: as §1
# Candida albicans [8] = assay: Reduction in APE2 gene expression in compound pre-treated Candida albicans CAI4 expressing delta-efg1 (EFG1) gene grown on human Caco2 cells monolayer at 16 ug/ml pre-treated for 2 hrs measured after 6 hrs by RT-PCR method; type: functional, Caco-2; procedure, shortened: as §1
# Candida albicans [9] = assay: Reduction in APE2 gene expression in compound pre-treated Candida albicans CAI4 expressing delta-efg1 (EFG1) gene grown on human Caco2 cells monolayer at 16 ug/ml pre-treated for 2 hrs measured after 18 hrs by RT-PCR method; type: functional, Caco-2; procedure, shortened: as §1
# Candida albicans [10] = assay: Reduction in APE2 gene expression in compound pre-treated Candida albicans CAI4 expressing delta-cph1/delta-efg1 (EFG1) gene grown on human Caco2 cells monolayer at 16 ug/ml pre-treated for 2 hrs measured after 6 hrs by RT-PCR method; type: functional, Caco-2; procedure, shortened: as §2
# Candida albicans [11] = assay: Reduction in APE2 gene expression in compound pre-treated Candida albicans CAI4 expressing delta-cph1/delta-efg1 (EFG1) gene grown on human Caco2 cells monolayer at 16 ug/ml pre-treated for 2 hrs measured after 18 hrs by RT-PCR method; type: functional, Caco-2; procedure, shortened: as §2
# Candida albicans [12] = assay: Inhibition of cell adhesion of compound pre-treated Candida albicans 90028 to human Caco2 cells assessed as cell adhesion level at 4 ug/ml pre-incubated for 18 hrs by colony counting method (reference value: 1.58 +/- 0.67%); type: functional, Caco-2; design: scale not given: the % may be the effect or the level left
# Candida albicans [13] = assay: Inhibition of cell adhesion of compound pre-treated Candida albicans CAI4 expressing delta-efg1 (EFG1) gene to human Caco2 cells assessed as cell adhesion level at 4 ug/ml pre-incubated for 18 hrs by colony counting method (reference value: 2.6 +/- 2.33%); type: functional, Caco-2; design: scale not given: the % may be the effect or the level left
# Candida albicans [14] = assay: Inhibition of cell adhesion of compound pre-treated Candida albicans CAI4 expressing delta-efg1 (EFG1) gene to human Caco2 cells assessed as cell adhesion level at 2 ug/ml pre-incubated for 18 hrs by colony counting method (reference value: 2.6 +/- 2.33%); type: functional, Caco-2; design: scale not given: the % may be the effect or the level left
# Candida albicans [15] = assay: Reduction in APE2 gene expression in compound pre-treated Candida albicans SC5314 grown under YEPD medium at 16 ug/ml pre-treated for 2 hrs measured after 18 hrs by RT-PCR method; type: functional
# Procedure, shortened: (§3)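 YEPD-grown yeast (18 h, 30°C) washed and held at 10^4 cfu/ml in YEPD with 16 µg/ml sulfone for 2 h. Cells were then washed and regrown 18 h at 30°C in YEPD. Total RNA was reverse-transcribed and SYBR Green qPCR run (250 nM primers, 60 ng cDNA, 45 cycles). APE2 was normalized to ACT1 by 2^-ΔΔCt with strain 90028 as calibrator. Done in triplicate on three occasions.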
# Candida albicans [16] = assay: Reduction in APE2 gene expression in compound pre-treated Candida albicans CAI4 expressing delta-cph1 gene grown under YEPD medium at 16 ug/ml pre-treated for 2 hrs measured after 18 hrs by RT-PCR method; type: functional
# Procedure, shortened: (§4)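 Blastoconidia from YEPD (10^4 cfu/ml) are washed and exposed 2 h to 16 µg/ml sulfone in YEPD. They are then washed and regrown 18 h at 30°C in YEPD before RNA extraction. Real-time RT-PCR uses SYBR Green with 250 nM primers and 60 ng cDNA: 95°C 15 min, then 45 cycles of 94°C 15 s and 60°C 1 min, plus a dissociation curve. APE2 is normalized to ACT1 by 2^-ΔΔCt with strain 90028 as calibrator; three experiments.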
# Candida albicans [17] = assay: Reduction in APE2 gene expression in compound pre-treated Candida albicans CAI4 expressing delta-cph1 (CPH1) gene grown under YEPD medium at 16 ug/ml pre-treated for 2 hrs measured after 18 hrs by RT-PCR method; type: functional; procedure, shortened: as §4
# Candida albicans [18] = assay: Reduction in APE2 gene expression in compound pre-treated Candida albicans CAI4 expressing delta-cph1/delta-efg1 gene grown under YEPD medium at 16 ug/ml pre-treated for 2 hrs measured after 18 hrs by RT-PCR method; type: functional; procedure, shortened: as §4
# Candida albicans [19] = assay: Reduction in APE2 gene expression in compound pre-treated Candida albicans CAI4 expressing delta-efg1 (EFG1) gene grown under YEPD medium at 16 ug/ml pre-treated for 2 hrs measured after 18 hrs by RT-PCR method; type: functional; procedure, shortened: as §3
# Candida albicans [20] = assay: Reduction in APE2 gene expression in compound pre-treated Candida albicans CAI4 expressing delta-cph1/delta-efg1 (EFG1) gene grown under YEPD medium at 16 ug/ml pre-treated for 2 hrs measured after 18 hrs by RT-PCR method; type: functional; procedure, shortened: as §4
# Candida albicans [21] = assay: Reduction in APE2 gene expression in compound pre-treated Candida albicans SC5314 grown on human Caco2 cells monolayer at 16 ug/ml pre-treated for 2 hrs measured after 6 hrs by RT-PCR method; type: functional, Caco-2; procedure, shortened: as §1
structure (smiles),measurement,setting,value
NNc1ccc(S(=O)(=O)C(Cl)(Br)Br)cc1[N+](=O)[O-],ΔCt,Candida albicans [1],3.83
same,ΔCt,Candida albicans [2],7.44
same,fold change (FC),Candida albicans [3],4.05
same,fold change (FC),Candida albicans [4],10.25
same,fold change (FC),Candida albicans [5],9.29
same,fold change (FC),Candida albicans [6],10.27
same,fold change (FC),Candida albicans [7],9.07
same,fold change (FC),Candida albicans [8],10.7
same,fold change (FC),Candida albicans [9],8.72
same,fold change (FC),Candida albicans [10],9.42
same,fold change (FC),Candida albicans [11],3.55
same,Activity,Candida albicans [12],0.91%
same,Activity,Candida albicans [13],0.91%
same,Activity,Candida albicans [14],0.51%
same,ΔCt,Candida albicans [15],2.84
same,ΔCt,Candida albicans [16],0.11
same,ΔCt,Candida albicans [17],4.71
same,ΔCt,Candida albicans [18],4.05
same,ΔCt,Candida albicans [19],3.44
same,ΔCt,Candida albicans [20],3.3
same,ΔCt,Candida albicans [21],6.39

# Source: ChEMBL document CHEMBL3351861, “New synthetic sulfone derivatives inhibit growth, adhesion and the leucine arylamidase APE2 gene expression of Candida albicans in vitro” (2015)
